Reference: ChEMBL document CHEMBL1127343, “"Glycylcyclines". 3. 9-Aminodoxycyclinecarboxamides” (1994)
Converted amounts (≈) assume the structure as drawn.

Tests used:
Format in all cases: functional
Escherichia coli [1] = test: In vitro antibacterial activity was measured on gram negative bacteria Escherichia coli UBMS 90-5 sensitive cell lines
Outline: (§1)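 MIC by agar dilution on Mueller-Hinton II agar; inoculum (1–5) × 10^5 CFU/mL; antibiotic range 32–0.004 μg/mL; plates incubated 18 h at 35 °C in forced-air incubator. MIC taken as lowest concentration inhibiting growth. Tetracycline, minocycline and doxycycline run as standards in each assay.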

Escherichia coli [2] = test: In vitro antibacterial activity was measured on gram negative bacteria Escherichia coli PRP-1 tet-a(efflux resistance) cell lines
Escherichia coli [3] = test: In vitro antibacterial activity was measured on gram negative bacteria Escherichia coli UBMS 88-1 tet-B(efflux resistance) cell lines
Staphylococcus aureus [4] = test: In vitro antibacterial activity was measured on gram positive bacteria Staphylococcus aureus UBMS 90-1 tet-M (ribosomal protection) cell lines; outline: as §1
Staphylococcus aureus [5] = test: In vitro antibacterial activity was measured on gram positive bacteria Staphylococcus aureus smith cell lines; outline: as §1
Escherichia coli [6] = test: In vitro antibacterial activity was measured on gram negative bacteria Escherichia coli J3272 tet-C(efflux resistance) cell lines
Staphylococcus aureus [7] = test: In vitro antibacterial activity was measured on gram positive bacteria Staphylococcus aureus UBMS 90-3 sensitive cell lines; outline: as §1
Escherichia coli [8] = test: In vitro antibacterial activity was measured on gram negative bacteria Escherichia coli UBMS 90-4 tet-M (ribosomal protection) cell lines
Outline: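 Agar dilution MIC on Mueller-Hinton II agar. Inoculum (1–5) × 10^5 CFU/mL, drug range 32–0.004 μg/mL. Plates incubated 18 h at 35 °C in a forced-air incubator. MIC is the lowest concentration that inhibits growth. The strain panel covered tetracycline-sensitive and -resistant strains. Tetracycline, minocycline and doxycycline were run as standards in each assay.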

Escherichia coli [9] = test: In vitro antibacterial activity was measured on gram negative bacteria Escherichia coli J3272 tet-D(efflux resistance) cell lines
Staphylococcus aureus [10] = test: In vitro antibacterial activity was measured on gram positive bacteria Staphylococcus aureus UBMS 88-7 tet-k(efflux resistance) cell lines

Molecule `C[C@H]1c2ccc(NC(=O)[C@@H]3CCCN3)c(O)c2C(=O)C2=C(O)[C@]3(O)C(O)=C(C(N)=O)C(=O)[C@@H](N(C)C)C3[C@@H](O)C21` (stereo not given in full) has an MIC (Escherichia coli [1]) of 2 µg/mL (≈ 3.59 µM), an MIC (Escherichia coli [2]) of 16 µg/mL (≈ 28.7 µM) and an MIC (Escherichia coli [3]) of 4 µg/mL (≈ 7.19 µM). For the same molecule, the MIC (Staphylococcus aureus [4]) was 4 µg/mL (≈ 7.19 µM), the MIC (Staphylococcus aureus [5]) was 2 µg/mL (≈ 3.59 µM) and the MIC (Escherichia coli [6]) was 8 µg/mL (≈ 14.4 µM). For the same molecule, the MIC (Staphylococcus aureus [7]) was 1 µg/mL (≈ 1.8 µM), the MIC (Escherichia coli [8]) was 2 µg/mL (≈ 3.59 µM) and the MIC (Escherichia coli [9]) was 1 µg/mL (≈ 1.8 µM).

In the case of `CC(C)C[C@H](N)C(=O)Nc1ccc2c(c1O)C(=O)C1=C(O)[C@]3(O)C(O)=C(C(N)=O)C(=O)[C@@H](N(C)C)C3CC1C2` (stereo not given in full), the MIC (Escherichia coli [1]) is reported as 2 µg/mL (≈ 3.69 µM), the MIC (Escherichia coli [2]) is reported as 4 µg/mL (≈ 7.37 µM) and the MIC (Escherichia coli [3]) is reported as 4 µg/mL (≈ 7.37 µM). The MIC (Staphylococcus aureus [4]) was 1 µg/mL (≈ 1.84 µM), the MIC (Staphylococcus aureus [5]) was 2 µg/mL (≈ 3.69 µM) and the MIC (Escherichia coli [6]) was 4 µg/mL (≈ 7.37 µM). The MIC (Staphylococcus aureus [7]) was 1 µg/mL (≈ 1.84 µM), the MIC (Escherichia coli [8]) was 2 µg/mL (≈ 3.69 µM) and the MIC (Escherichia coli [9]) was 1 µg/mL (≈ 1.84 µM).

`CC[C@H](C)[C@H](N)C(=O)Nc1ccc2c(c1O)C(=O)C1=C(O)[C@]3(O)C(O)=C(C(N)=O)C(=O)[C@@H](N(C)C)C3[C@@H](O)C1[C@H]2C` (stereo not given in full) was tested, and the MIC (Escherichia coli [1]) was 1 µg/mL (≈ 1.75 µM), the MIC (Escherichia coli [2]) was 16 µg/mL (≈ 27.9 µM) and the MIC (Escherichia coli [3]) was 2 µg/mL (≈ 3.49 µM). The MIC (Staphylococcus aureus [4]) was 1 µg/mL (≈ 1.75 µM), the MIC (Staphylococcus aureus [5]) was 1 µg/mL (≈ 1.75 µM) and the MIC (Escherichia coli [6]) was 4 µg/mL (≈ 6.99 µM). It also gave an MIC (Staphylococcus aureus [10]) of 2 µg/mL (≈ 3.49 µM), an MIC (Staphylococcus aureus [7]) of 0.25 µg/mL (≈ 0.437 µM) and an MIC (Escherichia coli [8]) of 1 µg/mL (≈ 1.75 µM). For the same molecule, the MIC (Escherichia coli [9]) was 0.5 µg/mL (≈ 0.873 µM).

`CC(C)C[C@H](N)C(=O)Nc1ccc2c(c1O)C(=O)C1=C(O)[C@]3(O)C(O)=C(C(N)=O)C(=O)[C@@H](N(C)C)C3[C@@H](O)C1[C@H]2C` (stereo not given in full) showed an MIC (Escherichia coli [1]) of 1 µg/mL (≈ 1.75 µM), an MIC (Escherichia coli [2]) of 16 µg/mL (≈ 27.9 µM) and an MIC (Escherichia coli [3]) of 2 µg/mL (≈ 3.49 µM). It also gave an MIC (Staphylococcus aureus [4]) of 1 µg/mL (≈ 1.75 µM), an MIC (Staphylococcus aureus [5]) of 0.5 µg/mL (≈ 0.873 µM) and an MIC (Escherichia coli [6]) of 4 µg/mL (≈ 6.99 µM). The MIC (Staphylococcus aureus [10]) was 2 µg/mL (≈ 3.49 µM), the MIC (Staphylococcus aureus [7]) was 0.5 µg/mL (≈ 0.873 µM) and the MIC (Escherichia coli [8]) was 1 µg/mL (≈ 1.75 µM).

In the case of `CN(C)CC(=O)Nc1ccc2c(c1O)C(=O)C1=C(O)[C@]3(O)C(O)=C(C(N)=O)C(=O)[C@@H](N(C)C)[C@@H]3CC1C2` (stereo not given in full), the MIC (Escherichia coli [1]) is reported as 0.25 µg/mL (≈ 0.486 µM), the MIC (Escherichia coli [2]) is reported as 2 µg/mL (≈ 3.89 µM) and the MIC (Escherichia coli [3]) is reported as 1 µg/mL (≈ 1.94 µM). The MIC (Staphylococcus aureus [4]) was 0.25 µg/mL (≈ 0.486 µM), the MIC (Staphylococcus aureus [5]) was 0.12 µg/mL (≈ 0.233 µM) and the MIC (Escherichia coli [6]) was 2 µg/mL (≈ 3.89 µM). For the same molecule, the MIC (Staphylococcus aureus [10]) was 1 µg/mL (≈ 1.94 µM), the MIC (Staphylococcus aureus [7]) was 0.12 µg/mL (≈ 0.233 µM) and the MIC (Escherichia coli [8]) was 0.25 µg/mL (≈ 0.486 µM).

Work on `C[C@H]1c2ccc(NC(=O)[C@@H](N)CC3CCCCC3)c(O)c2C(=O)C2=C(O)[C@]3(O)C(O)=C(C(N)=O)C(=O)[C@@H](N(C)C)C3[C@@H](O)C21` (stereo not given in full) yielded an MIC (Escherichia coli [1]) of 4 µg/mL (≈ 6.53 µM), an MIC (Escherichia coli [2]) of 8 µg/mL (≈ 13.1 µM) and an MIC (Escherichia coli [3]) of 8 µg/mL (≈ 13.1 µM). For the same molecule, the MIC (Staphylococcus aureus [4]) was 8 µg/mL (≈ 13.1 µM), the MIC (Staphylococcus aureus [5]) was 1 µg/mL (≈ 1.63 µM) and the MIC (Escherichia coli [6]) was 8 µg/mL (≈ 13.1 µM). For the same molecule, the MIC (Staphylococcus aureus [10]) was 2 µg/mL (≈ 3.26 µM), the MIC (Staphylococcus aureus [7]) was 0.5 µg/mL (≈ 0.816 µM) and the MIC (Escherichia coli [8]) was 4 µg/mL (≈ 6.53 µM). The MIC (Escherichia coli [9]) was 2 µg/mL (≈ 3.26 µM).

In the case of `CN[C@@H](CC(C)C)C(=O)Nc1ccc2c(c1O)C(=O)C1=C(O)[C@]3(O)C(O)=C(C(N)=O)C(=O)[C@@H](N(C)C)C3[C@@H](O)C1[C@H]2C` (stereo not given in full), the MIC (Escherichia coli [1]) is reported as 4 µg/mL (≈ 6.82 µM), the MIC (Escherichia coli [2]) is reported as 16 µg/mL (≈ 27.3 µM) and the MIC (Escherichia coli [3]) is reported as 8 µg/mL (≈ 13.6 µM). For the same molecule, the MIC (Staphylococcus aureus [4]) was 2 µg/mL (≈ 3.41 µM), the MIC (Staphylococcus aureus [5]) was 2 µg/mL (≈ 3.41 µM) and the MIC (Escherichia coli [6]) was 8 µg/mL (≈ 13.6 µM). For the same molecule, the MIC (Staphylococcus aureus [7]) was 1 µg/mL (≈ 1.7 µM), the MIC (Escherichia coli [8]) was 4 µg/mL (≈ 6.82 µM) and the MIC (Escherichia coli [9]) was 2 µg/mL (≈ 3.41 µM).

For `CC(C)[C@H](N)C(=O)Nc1ccc2c(c1O)C(=O)C1=C(O)[C@]3(O)C(O)=C(C(N)=O)C(=O)[C@@H](N(C)C)C3[C@@H](O)C1[C@H]2C` (stereo not given in full), the MIC (Escherichia coli [1]) was 2 µg/mL (≈ 3.58 µM), the MIC (Escherichia coli [2]) was 32 µg/mL (≈ 57.3 µM) and the MIC (Escherichia coli [3]) was 4 µg/mL (≈ 7.16 µM). The MIC (Staphylococcus aureus [4]) was 2 µg/mL (≈ 3.58 µM), the MIC (Staphylococcus aureus [5]) was 1 µg/mL (≈ 1.79 µM) and the MIC (Escherichia coli [6]) was 8 µg/mL (≈ 14.3 µM). For the same molecule, the MIC (Staphylococcus aureus [10]) was 8 µg/mL (≈ 14.3 µM), the MIC (Staphylococcus aureus [7]) was 0.5 µg/mL (≈ 0.895 µM) and the MIC (Escherichia coli [8]) was 2 µg/mL (≈ 3.58 µM). For the same molecule, the MIC (Escherichia coli [9]) was 1 µg/mL (≈ 1.79 µM).

In the case of `C[C@H]1c2ccc(NC(=O)[C@@H](N)Cc3ccccc3)c(O)c2C(=O)C2=C(O)[C@]3(O)C(O)=C(C(N)=O)C(=O)[C@@H](N(C)C)C3[C@@H](O)C21` (stereo not given in full), the MIC (Escherichia coli [1]) is reported as 4 µg/mL (≈ 6.59 µM), the MIC (Escherichia coli [2]) is reported as 8 µg/mL (≈ 13.2 µM) and the MIC (Staphylococcus aureus [4]) is reported as 1 µg/mL (≈ 1.65 µM). It also gave an MIC (Staphylococcus aureus [5]) of 0.25 µg/mL (≈ 0.412 µM), an MIC (Staphylococcus aureus [10]) of 4 µg/mL (≈ 6.59 µM) and an MIC (Staphylococcus aureus [7]) of 0.5 µg/mL (≈ 0.824 µM). It also gave an MIC (Escherichia coli [8]) of 2 µg/mL (≈ 3.3 µM) and an MIC (Escherichia coli [9]) of 1 µg/mL (≈ 1.65 µM).

Molecule `C[C@H]1c2ccc(NC(=O)CN(C)C)c(O)c2C(=O)C2=C(O)[C@]3(O)C(O)=C(C(N)=O)C(=O)[C@@H](N(C)C)C3[C@@H](O)C21` (stereo not given in full) has an MIC (Escherichia coli [1]) of 0.5 µg/mL (≈ 0.918 µM), an MIC (Escherichia coli [2]) of 2 µg/mL (≈ 3.67 µM) and an MIC (Escherichia coli [3]) of 1 µg/mL (≈ 1.84 µM). The MIC (Staphylococcus aureus [4]) was 0.5 µg/mL (≈ 0.918 µM), the MIC (Staphylococcus aureus [5]) was 0.25 µg/mL (≈ 0.459 µM) and the MIC (Escherichia coli [6]) was 8 µg/mL (≈ 14.7 µM). It also gave an MIC (Staphylococcus aureus [10]) of 4 µg/mL (≈ 7.35 µM), an MIC (Staphylococcus aureus [7]) of 0.12 µg/mL (≈ 0.22 µM) and an MIC (Escherichia coli [8]) of 0.25 µg/mL (≈ 0.459 µM).

For `C[C@H]1c2ccc(NC(=O)[C@H](N)Cc3ccccc3)c(O)c2C(=O)C2=C(O)[C@]3(O)C(O)=C(C(N)=O)C(=O)[C@@H](N(C)C)C3[C@@H](O)C21` (stereo not given in full), the MIC (Escherichia coli [1]) was 4 µg/mL (≈ 6.59 µM), the MIC (Escherichia coli [2]) was 16 µg/mL (≈ 26.4 µM) and the MIC (Staphylococcus aureus [4]) was 8 µg/mL (≈ 13.2 µM). It also gave an MIC (Staphylococcus aureus [5]) of 0.5 µg/mL (≈ 0.824 µM), an MIC (Staphylococcus aureus [10]) of 16 µg/mL (≈ 26.4 µM) and an MIC (Staphylococcus aureus [7]) of 1 µg/mL (≈ 1.65 µM). The MIC (Escherichia coli [8]) was 2 µg/mL (≈ 3.3 µM) and the MIC (Escherichia coli [9]) was 1 µg/mL (≈ 1.65 µM).
